Drawing on PubChem BioAssay AID493235 (Broad Institute, 2011), this text covers activation and AC500 for 80 compounds.

Structures are written as SMILES. Values joined by “and” are separate entries in the source; they are usually repeats but may differ in a detail not shown here. Equal entries are not always repeated. Records with an inconclusive call do not appear. Active and inactive are the calls of the source.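 The calls were made as follows: active = fitted dose curve passes 500% activation at or below the top valid tested dose; inconclusive = no clear call, values can overlap the other calls; inactive = the rest, opposite-direction activity included.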

System in the first test: not listed separately
Nature of the test: HIF pathway activators in HRE-luciferase reporter, dose response, cell-based, U2OS, luminescence, dry powder, set 7 (AID 493235). Particulars: U2OS HRE-luciferase reporter, luminescence; at 38 µM (top of the series). In a few lines:
(§1)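 Test system: human U2OS osteosarcoma cells stably expressing 3×HRE-driven luciferase reporter; input: 6,000 cells per well; medium: DMEM without phenol red, with 10% fetal bovine serum; compound: 8 concentrations, 3-fold steps; schedule: 24 h pre-culture, 24 h compound treatment, 37 °C; technique: luminescence with Steady-Glo luciferase reagent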
For `O=C(Nc1nc2ccccc2s1)c1cc(-c2ccccc2)on1`, the activation is 4.65% (inactive).

For the compound `Cc1ccc(NC(=O)c2cc(-c3ccccc3)on2)cn1`, the activation is -7.72% (inactive).

Consider `O=C(c1cc(-c2ccccc2)on1)N1CCN(c2ccncc2)CC1`, for which the activation was -14.8% (inactive).

Turning to `O=C(Nc1nnc(-c2ccccc2)s1)c1cc(-c2ccccc2)on1`, the activation was -7.41% (inactive).

As for `CC(C)(C)OC(=O)N1CCN(Cc2ccc(O)c3ncccc23)CC1`, the activation was 271% (inactive).

Take `Oc1ccc(CN2CCc3ccccc3C2)c2cccnc12`: the activation is 263% (inactive).

Regarding `CC1CN(Cc2ccc(O)c3ncccc23)CC(C)O1` (stereo unspecified), the activation is 95.7% (inactive).

As to `O=C(Nc1cn2ccccc2n1)c1cc(-c2ccccc2)on1`, the activation is 31.3% (inactive).

In the case of `Cc1cccc(NC(=O)c2cc(-c3ccccc3)on2)n1`, the activation was 29.2% (inactive).

As for `Cn1c(NC(=O)c2cc(-c3ccccc3)on2)nc2ccccc21`, the activation is -0.753% (inactive).

In the case of `Cc1cccc(CNC(=O)c2cc(-c3ccccc3)on2)c1`, the activation was 1.59% (inactive).

In the case of `O=C(NCCCO)c1cc(-c2ccccc2)on1`, the activation was 400% (inactive).

Take `O=C(Nc1ncc2ccccc2n1)c1cc(-c2ccccc2)on1`: the activation was 104% (inactive).

For the compound `Cn1c(-c2ccccc2)cnc1NC(=O)c1cc(-c2ccccc2)on1`, the activation was 9.12% (inactive).

For `O=C(NCc1ccccc1)c1cc(-c2ccccc2)on1`, the activation is 50.8% (inactive).

Regarding `O=C(Nc1nc(-c2ccccc2)cs1)c1cc(-c2ccccc2)on1`, the activation is -17.1% (inactive).

Regarding `O=C(c1cc(-c2ccccc2)on1)N1CCC(N2CCCC2)CC1`, the activation is 5.02% (inactive).

Take `CN(C)CCNC(=O)c1cc(-c2ccccc2)on1`: the activation was 29.6% (inactive).

Regarding `O=C(Nc1ccc2ccccc2n1)c1cc(-c2ccccc2)on1`, the activation was 12.3% (inactive).

As for `OCC1CCN(Cc2ccc(O)c3ncccc23)CC1`, the activation was 480% (inactive).

On to `N#CC1(c2ccccc2)CCN(Cc2ccc(O)c3ncccc23)CC1`, for which the activation is 368% (inactive).

With `O=C(c1cc(-c2ccccc2)on1)N1CCC(N2CCOCC2)CC1`, the activation was 8.48% (inactive).

Take `O=C(Nc1ncc(-c2ccccc2)o1)c1cc(-c2ccccc2)on1`: the activation is 14.8% (inactive).

For `O=C(NC1CCc2ccccc2C1)c1cc(-c2ccccc2)on1` (stereo unspecified), the activation is 5.28% (inactive).

As to `Cc1ccccc1CNC(=O)c1cc(-c2ccccc2)on1`, the activation is 22.9% (inactive).

Turning to `O=C(Nc1cnc2ccccc2c1)c1cc(-c2ccccc2)on1`, the activation is 28.8% (inactive).

For `CN1CCN(C(=O)c2cc(-c3ccccc3)on2)CC1`, the activation is 2.48% (inactive).

In a further test the test system is U2OS HRE-luciferase reporter, luminescence. Described as above.
Details: not given
In outline: as §1
In the case of `c1ccc(-c2nnc(-c3ccccn3)nc2N2CCN(c3ccncc3)CC2)cc1`, the AC500 was 9.6 µM.

Regarding `c1ccc(-c2nnc(-c3ccccn3)nc2N2CCC(c3ccccc3)C2)cc1` (stereo unspecified), the AC500 is 1.72 µM.

Take `c1ccc(CCNc2nc(-c3ccccn3)nnc2-c2ccccc2)cc1`: the AC500 is 2.81 µM.

In the case of `c1ccc(-c2ccc(CNc3nc(-c4ccccn4)nnc3-c3ccccc3)cc2)cc1`, the AC500 is 0.71 µM.

As for `c1ccc(-c2nnc(-c3ccccn3)nc2N2CCC(N3CCOCC3)CC2)cc1`, the AC500 is 4.84 µM.

As to `CN1CCN(c2nc(-c3ccccn3)nnc2-c2ccccc2)CC1`, the AC500 is 12.1 µM.

As to `c1ccc(-c2nnc(-c3ccccn3)nc2N2CCC(C3CCCCC3)C2)cc1` (stereo unspecified), the AC500 is 4.37 µM.

For `Oc1ccc(CN2CCC3CCCCC3C2)c2cccnc12` (stereo unspecified), the AC500 is 11.1 µM.

For the compound `COc1cccc(CNc2nc(-c3ccccn3)nnc2-c2ccccc2)c1`, the AC500 was 2.07 µM.

`CC(Nc1nc(-c2ccccn2)nnc1-c1ccccc1)c1ccccc1` (stereo unspecified): the AC500 is 2.97 µM.

In the case of `Cc1ccc(CNc2nc(-c3ccccn3)nnc2-c2ccccc2)cc1C`, the AC500 is 1.31 µM.

In the case of `c1ccc(-c2cnc(Nc3nc(-c4ccccn4)nnc3-c3ccccc3)s2)cc1`, the AC500 is 6.49 µM.

As for `O=C(NCCCN1CCOCC1)c1cc(-c2ccccc2)on1`, the AC500 was 11.3 µM.

With `COc1ccc(CNc2nc(-c3ccccn3)nnc2-c2ccccc2)cc1`, the AC500 is 2.59 µM.

Consider `Oc1ccc(CN2CCc3ccccc3C2)c2cccnc12`, for which the AC500 was 3.21 µM.

As for `Oc1ccc(CN2CCC(Cc3ccccc3)CC2)c2cccnc12`, the AC500 is 20.1 µM.

Take `COc1ccccc1N1CCN(Cc2ccc(O)c3ncccc23)CC1`: the AC500 was 26.5 µM.

With `c1ccc(-c2nnc(-c3ccccn3)nc2NCCN2CCOCC2)cc1`, the AC500 was 9.37 µM.

For `CC(C)(C)CCNc1nc(-c2ccccn2)nnc1-c1ccccc1`, the AC500 is 2.2 µM and 1.47 µM.

On to `CCCCNC(=O)c1cc(-c2ccccc2)on1`, for which the AC500 is 9.47 µM.

For `c1ccc(-c2nnc(Nc3nc(-c4ccccn4)nnc3-c3ccccc3)s2)cc1`, the AC500 was 2.99 µM.

`Clc1cccc(CNc2nc(-c3ccccn3)nnc2-c2ccccc2)c1`: the AC500 was 1.84 µM.

As to `Cn1c(-c2ccccc2)cnc1Nc1nc(-c2ccccn2)nnc1-c1ccccc1`, the AC500 is 9.16 µM.

On to `Cc1ccc(Nc2nc(-c3ccccn3)nnc2-c2ccccc2)cn1`, for which the AC500 was 11.2 µM.

Take `C[C@@H](Nc1nc(-c2ccccn2)nnc1-c1ccccc1)c1ccccc1`: the AC500 is 3.92 µM.

Consider `c1ccc(CNc2nc(-c3ccccn3)nnc2-c2ccccc2)cc1`, for which the AC500 is 5.52 µM.

For `O=C(NCCCCO)c1cc(-c2ccccc2)on1`, the AC500 is 2.82 µM.

In the case of `C=CCNc1nc(-c2ccccn2)nnc1-c1ccccc1`, the AC500 was 9.45 µM.

As to `O=C(NCCN1CCOCC1)c1cc(-c2ccccc2)on1`, the AC500 is 14.2 µM.

Turning to `OCC1CCN(c2nc(-c3ccccn3)nnc2-c2ccccc2)CC1`, the AC500 was 21.7 µM.

Take `CC(C)(C)CCNC(=O)c1cc(-c2ccccc2)on1`: the AC500 is 35.8 µM.

As to `c1ccc(-c2nnc(-c3ccccn3)nc2NCc2ccccn2)cc1`, the AC500 was 20.5 µM.

As to `Cc1ccc(CNc2nc(-c3ccccn3)nnc2-c2ccccc2)cc1`, the AC500 was 4.35 µM.

Consider `OCCCNc1nc(-c2ccccn2)nnc1-c1ccccc1`, for which the AC500 is 16.8 µM.

Consider `c1ccc(-c2csc(Nc3nc(-c4ccccn4)nnc3-c3ccccc3)n2)cc1`, for which the AC500 was 2.01 µM.

With `Cc1cccc(CNc2nc(-c3ccccn3)nnc2-c2ccccc2)c1`, the AC500 was 4.08 µM.

`c1ccc(-c2nnc(-c3ccccn3)nc2NCCCN2CCOCC2)cc1`: the AC500 is 10.2 µM.

In the case of `c1ccc(-c2nnc(-c3ccccn3)nc2Nc2nc3ccccc3s2)cc1`, the AC500 was 5.89 µM.

Consider `c1ccc(-c2nnc(-c3ccccn3)nc2NCC2CCOCC2)cc1`, for which the AC500 was 14.2 µM.

For `CC(C)(C)c1ccc(CNc2nc(-c3ccccn3)nnc2-c2ccccc2)cc1`, the AC500 is 1.33 µM.

In the case of `C[C@@H](Nc1nc(-c2ccccn2)nnc1-c1ccccc1)C1CCCCC1`, the AC500 is 4.02 µM.

Consider `c1ccc(-c2cccc(CNc3nc(-c4ccccn4)nnc3-c3ccccc3)c2)cc1`, for which the AC500 is 3.39 µM.

As to `Cc1ccccc1CNc1nc(-c2ccccn2)nnc1-c1ccccc1`, the AC500 was 2.82 µM.

Turning to `c1ccc(-c2nnc(-c3ccccn3)nc2NCCc2ccccn2)cc1`, the AC500 is 10.3 µM.

`O=C(NCCCn1ccnc1)c1cc(-c2ccccc2)on1`: the AC500 was 5.75 µM.

Consider `CN(C)c1nc(-c2ccccn2)nnc1-c1ccccc1`, for which the AC500 was 14.2 µM.

Consider `c1ccc(-c2nnc(-c3ccccn3)nc2NCC2CCCCC2)cc1`, for which the AC500 is 2.17 µM.

Take `Oc1ccc(CNC2Cc3ccccc3C2)c2cccnc12`: the AC500 is 28.6 µM.

With `C[C@H](Nc1nc(-c2ccccn2)nnc1-c1ccccc1)C1CCCCC1`, the AC500 was 2.99 µM.

Consider `c1ccc(-c2nnc(-c3ccccn3)nc2Nc2cnc3ccccc3n2)cc1`, for which the AC500 was 6.2 µM.

`c1ccc(-c2nnc(-c3ccccn3)nc2NCC2CC2)cc1`: the AC500 was 8.75 µM.

As for `O=C(NCC1CC1)c1cc(-c2ccccc2)on1`, the AC500 is 10 µM.

In the case of `c1ccc(-c2nnc(-c3ccccn3)nc2NCc2cccnc2)cc1`, the AC500 was 15.3 µM.

As for `Cc1cccc(Nc2nc(-c3ccccn3)nnc2-c2ccccc2)n1`, the AC500 is 10.7 µM.
